# GalR3 antag: antagonists of human GalR3; O60755; hit rate 0.44% among 360,000; HEK293 GalR3-CNG cAMP membrane potential fluorescence; galR3 body fused to GalR1 C-terminus; AID 651719; inhibition, % at 3 µM;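 active = inhibition above the screen-wide average plus 3 SD, cut at about 13% in these data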;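 note: forskolin and galanin both at EC90 stimulate the cells; cAMP rise reported by CNG channel membrane potential dye signal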
# TAAR1 ag: human TAAR1 agonism; CHO RD-HGA16 TAAR1, Fluo-8 calcium fluorescence; vehicle wells 0%, saturating PEA agonist 100%; activation, % at 3 µM; hit rate 0.99% among 360,000; AID 624467;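 active = activation above the mean activation of all test compounds in the run plus 3 SD, cut at about 38% in these data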
# Target sequence (Q96RJ0 whole entry, looked up): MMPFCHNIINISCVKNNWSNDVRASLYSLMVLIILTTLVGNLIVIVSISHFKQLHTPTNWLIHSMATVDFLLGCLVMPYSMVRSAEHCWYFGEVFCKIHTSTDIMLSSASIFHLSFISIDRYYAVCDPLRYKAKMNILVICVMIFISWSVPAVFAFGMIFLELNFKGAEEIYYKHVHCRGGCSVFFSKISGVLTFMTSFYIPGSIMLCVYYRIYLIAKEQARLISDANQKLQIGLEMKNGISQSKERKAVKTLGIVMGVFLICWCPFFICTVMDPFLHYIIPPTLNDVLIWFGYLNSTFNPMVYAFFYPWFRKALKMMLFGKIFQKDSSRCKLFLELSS
#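 System: CHO-derived RD-HGA16 cells with stable Gα16 and human TAAR1. Times: 17-24 h plating, Fluo-8 75 min 37 °C, 30 min RT. Measured by: calcium-sensitive Fluo-8 signal, excitation 470-495, emission 515-575 nm. Read-out basis: % activation relative to PEA EC100 response. Control set: DMSO and PEA EC100. Repeats: no replicates (n 1).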
# TAAR1 antagonist: human TAAR1 antagonism; hit rate 1.5% among 360,000; CHO RD-HGA16 TAAR1, Fluo-8 calcium fluorescence, antagonist; AID 624466; inhibition, % at 3 µM;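 active = inhibition above a per-plate cutoff, the mean inhibition of test compounds on that plate plus 3 SD, cut at about 49% in these data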
#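 Material: CHO RD-HGA16 cells bearing hTAAR1; compound dosing: one-point dosing, 3 µM nominal final; schedule: dye loading 75 min at 37 °C, then 30 min room temperature; measured by: calcium fluorescence with Fluo-8; control set: vehicle and agonist controls; replication: n of 1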
# OX1R antag-1: antagonists of human orexin 1 receptor. O43613. CHO/OX1R cells, Fluo-8 calcium fluorescence, orexin A. inhibition, % at 5 µM. hit rate 0.43% among 330,000. AID 434989;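 active = inhibition above its plate's threshold, mean inhibition of all tested compounds on the plate plus 3 SD, cut at about 37% in these data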
# CHO parental Ca: counter-screen: ATP calcium response change in parental CHO cells | parental CHO-K1, ATP-induced calcium, Fluo-8 fluorescence | inhibition, % at 5.6 µM | hit rate 0.63% among 330,000;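 active = inhibition above that plate's mean sample inhibition plus 3 SD, cut at about 26% in these data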
#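 Test system: untransfected parental CHO cell line; also added: ATP stimulus; dosing: 5.6 µM, single dose; signal: calcium-sensitive Fluo-8 fluorescence; measure: percent inhibition of ATP-evoked calcium rise, normalized to controls; benchmarks: low control ATP plus DMSO, high control DMSO only; replication: one well per compound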
# OX1R antag-2: antagonists of human orexin 1 receptor (OX1R); hit rate 1.8% among 330,000; O43613; inhibition, % at 6.6 µM; OX1R-expressing cells, FRET antagonist read-out; AID 485270; in the data active = inhibition mostly above about 38%, no sharp cut-off; inactive = mostly below about 40%
# Hits are given with their value; i = inactive; nt = no result shown. A selection: hits, their analogues and other compounds. The true share with any hit is near 4.2%.
SMILES,GalR3 antag,TAAR1 ag,TAAR1 antagonist,OX1R antag-1,CHO parental Ca,OX1R antag-2
COc1ccc(OCCCC(=O)Nc2ccc(N3CCCCC3)cc2)cc1,i,i,i,i,i,i
Cc1nc2cc(NC(=O)N3CC4(C)CC3CC(C)(C)C4)ccc2n1C (configuration not stated),i,i,i,i,i,i
COc1ccc(-c2nc(-c3ccc(NC(=O)c4ccncc4)cc3)no2)cc1OC,nt,nt,nt,i,i,60
CCc1ccc2oc(-c3cccc(NC(=O)c4cccnc4)c3)nc2c1,i,i,49.1,i,i,i
CCOC(=O)c1c(-c2ccc(OC)cc2)csc1NC(=O)CSc1ncnc2sccc12,i,i,i,i,i,i
COc1ccccc1C(=O)Nc1nc2ccc(S(C)(=O)=O)cc2s1,i,i,i,i,i,41
C#CCOCCOCCOCCNc1nc(N2CCN(C(=O)C([C@@H](C)CC)n3cc(C(N)CC(C)C)nn3)CC2)nc(N2CCN(C(=O)[C@H](CCC(=O)O)n3cc(C(N)[C@H](C)CC)nn3)CC2)n1 (some centres not stated),i,i,i,i,i,i
COc1ccc(-c2n[nH]c(C(F)(F)F)c2-c2cc3ccccc3o2)c(O)c1,i,i,i,52,78,i
C[C@H](CO)N1C[C@H](C)[C@@H](CN(C)S(=O)(=O)c2ccc(F)cc2)Oc2c(NC(=O)Nc3ccc(C(F)(F)F)cc3)cccc2C1=O,i,i,i,i,i,i
Clc1cccc(-c2nc(NCc3cccnc3)c3ccccc3n2)c1,i,i,i,i,i,64
Cc1ccc(Cl)cc1N1CCN(C(=O)C2CCN(S(=O)(=O)c3c(C)nn(C)c3C)CC2)CC1,i,i,77,i,35,i
CC1=C(C(=O)OCC(Cl)(Cl)Cl)N2C(=O)C(NC(=O)Cc3ccccc3)C2SC1 (configuration not stated),i,i,61.1,i,i,i
COc1cc(C(=S)N2CCOCC2)ccc1OC(=O)c1ccc(Br)cc1,i,i,75,nt,nt,nt
COC(=O)c1ccccc1NC(=O)c1ccc2c(c1)OCCCO2,i,i,i,i,i,59
Cc1cccc2nc(Cn3c(=O)n(CCC(=O)NCc4ccco4)c(=O)c4sccc43)cc(=O)n12,i,i,i,i,i,i
CN1CCc2c(sc(NC(=O)c3ccc(S(=O)(=O)N4CCc5ccccc54)cc3)c2C(N)=O)C1,i,i,50,i,i,i
CCOC(=O)CN(C)C(=O)CCc1nnc(-c2ccc(-c3ccccc3)cc2)o1,i,i,i,i,i,i
C=CCC[C@H](Cc1ccc(F)cc1)C(=O)O[C@H](CNC(=O)[C@@H](CC=C)CC(=O)N(CCO)Cc1ccccc1)c1ccccc1,i,i,56,i,i,i
CCc1nc2ccc(C(=O)Nc3cccc(OCC(=O)N(C)C)c3)cn2c1N(C)Cc1cc2ccccc2s1,i,i,71,nt,nt,nt
CC1CCCCN1C(=O)COC(=O)C1CCN(S(=O)(=O)c2ccc(Cl)c(C(F)(F)F)c2)CC1 (configuration not stated),i,i,i,i,i,i
FC(F)Sc1ccc(NC(=S)NC(c2ccccc2)c2ccccc2)cc1,i,i,i,i,39,41
CSc1ccc(S(=O)(=O)Nc2ccc(F)cc2)cc1,i,39,i,i,i,i
NC(=O)c1ccc(NC(=O)CCC(=O)c2cccs2)cc1,i,i,i,i,i,i
C[C@H](NC(=O)c1nc[nH]c1C(=O)NCc1ccc(CNC(=O)OC(C)(C)C)cc1)C(=O)OCc1ccccc1,i,i,82.0,i,i,i
CN1CCN(C(c2cccnc2)c2ccc3cccnc3c2O)CC1 (configuration not stated),nt,nt,nt,i,i,i
COc1ccccc1N1CCN(CC(O)c2c(C)[nH]c3ccccc23)CC1 (configuration not stated),i,i,i,i,i,i
COC(=O)CSC1=C(C#N)C(c2ccc3c(c2)OCO3)C2=C(CCCC2=O)N1 (configuration not stated),nt,nt,nt,i,i,i
COc1cc(C(C)=O)ccc1OCC(=O)Nc1ccc(S(=O)(=O)N2CCCCC2)cc1,i,i,i,nt,nt,nt
COCCOC(=O)c1c(C)n(C)c2ccc(OC(=O)c3c(OC)cccc3OC)cc12,i,i,49,i,i,i

# Assay outcomes deposited in PubChem by The Scripps Research Institute Molecular Screening Center.
